Measured values of several laboratories.
Lines come from different studies, so protocols differ.
SETD7: Histone-lysine N-methyltransferase SETD7 (SETD7, Homo sapiens, UniProt Q8WTS6)
MMP2: 72 kDa type IV collagenase (MMP2, Homo sapiens, UniProt P08253)
PRKCE: Protein kinase C epsilon type (PRKCE, Homo sapiens, UniProt Q02156)

CN1CCN(c2nc(N)c3ccccc3n2)CC1 — inhibition (Neuronal acetylcholine receptor subunit alpha-7 (CHRNA7, Homo sapiens, UniProt P36544); ligand displacement, radioligand; 0.1 µM): 31.9%
CCN(CC)CCCC[C@H](NC(=O)[C@H](CC(C)C)NC(=O)[C@H](C)NC(=O)[C@H](Cc1ccccc1)NC(=O)c1ccc(C(C)(C)C)cc1)C(=O)N[C@@H](CO)C(=O)OC — inhibition (Galanin receptor type 2 (GALR2, Homo sapiens, UniProt O43603); ligand displacement, radioligand; 10 µM): -21%
CC(C)=CCCC1(C)C=Cc2c(O)c3c(c(CC=C(C)C)c2O1)OC12C(=CC4CC1C(C)(C)OC2(C/C=C(/C)C(=O)O)C4O)C3=O (stereo not shown) — inhibition (SETD7; cell-free assay; 10 µM): 11%
Cn1cc(-c2cc(F)cc(N3CCn4c(cc5c4CCCC5)C3=O)c2CO)cc(Nc2ccc(N3CCN(C4COC4)CC3)cn2)c1=O — inhibition (G protein-coupled receptor kinase 5 (GRK5, Homo sapiens, UniProt P34947); enzyme activity, inhibitor; 0.1 µM): 4%
CCOC(=O)c1ccc(OC(=O)CCCCCNC(=N)N)cc1 — inhibition (MMP2; enzyme activity, inhibitor; 10 µM): 26%
Cn1cc(-c2cccc(N3CCc4c(sc5c4CC(C)(C)C5)C3=O)c2CO)cc(Nc2ccncn2)c1=O — inhibition (G protein-coupled receptor kinase 6 (GRK6, Homo sapiens, UniProt P43250); enzyme activity, inhibitor; 1 µM): -1%
C#Cc1n[nH]c2c(-c3cn([C@@H](C)c4ccccc4)c(=O)[nH]c3=O)cc(F)cc12 — inhibition (PRKCE; enzyme activity, inhibitor; 0.1 µM): 7.2%
CC(C)C[C@H](NC(=O)[C@H](Cc1ccccc1)NC(=O)c1cnccn1)B(O)O — inhibition (Lysosomal protective protein (CTSA, Homo sapiens, UniProt P10619); cell-free assay, inhibitor; 33 µM): 32.4%
COc1ccc(S(=O)(=O)N(CC(=O)NO)CC(C)C)cc1 — inhibition (MMP2; enzyme activity, inhibitor; 0.1 µM): 71%
Cc1ncc(C)n2nc(/C=C/c3nc(N4CCCC4)cc(N4CCOCC4)n3)nc12 — inhibition (Prostacyclin receptor (PTGIR, Homo sapiens, UniProt P43119); cell-free assay; 10 µM): 22%
CN(C)C(=O)COC(=O)Cc1ccc(OC(=O)c2ccc(NC(=N)N)cc2)cc1 — inhibition (Ubiquitin carboxyl-terminal hydrolase isozyme L1 (UCHL1, Homo sapiens, UniProt P09936); enzyme activity, inhibitor; 10 µM): 7%
C[C@H](C(=O)N[C@H]1COc2ccccc2[C@@H]1S(C)(=O)=O)c1ccc(F)cc1 — inhibition (Coagulation factor X (F10, Homo sapiens, UniProt P00742); enzyme activity, inhibitor; 10 µM): -3%
C#Cc1n[nH]c2c(-c3cn(C(C)c4ccccn4)c(=O)[nH]c3=O)cc(F)cc12 (stereo not shown) — inhibition (PRKCE; enzyme activity, inhibitor; 1 µM): 3.8%
O=C(Nc1cccnn1)N1CCN([C@@H]2CCOc3cc(C(F)(F)F)ccc32)CC1 — inhibition (MMP2; cell-free assay; 20 µM): 20%
CC(C)=CCC[C@]1(C)C=Cc2c(O)c3c(c(CC=C(C)C)c2O1)O[C@]12C(=C[C@@H]4C[C@H]1C(C)(C)O[C@@]2(C/C=C(/C)C(=O)O)C4=O)C3=O — inhibition (SETD7; cell-free assay; 10 µM): -5%
N=C(N)c1ccc2cc(OC(=O)c3ccc(N=C(N)N)cc3)ccc2c1 — inhibition (MMP2; enzyme activity, inhibitor; 10 µM): 0%
